Laboratory results: PMC8602434 (Drugs in R&D, 2021)

Assay: Healthy volunteers, single-dose arm, sc
Format: in vivo
Conditions: human
How it was run: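 Double-blind single abdominal sc injection at 0.1, 0.5, 1, 3 or 5 mg versus placebo. Cohorts of six or eight subjects; the 0.1 mg cohort had 4 active and 2 placebo. Serial blood sampling to 48 h post-dose. Plasma assayed by validated bioanalytical method. Noncompartmental analysis: Cmax, tmax, t½, AUC (linear trapezoidal to last quantifiable concentration), AUC∞, CL/F. AEs recorded.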

[1] = single 0.5 mg sc, geometric mean, n=2
[2] = single 0.5 mg sc, geometric mean, n=4
[3] = single 1.0 mg sc, geometric mean, n=6
[4] = single 3.0 mg sc, mean (SD), n=6
[5] = single 5.0 mg sc, geometric mean, n=6
[6] = single 5.0 mg sc, mean (SD), n=6

CCCC[C@H](NC(C)=O)C(=O)N[C@H]1CCC(=O)NC[C@@H](C(=O)N[C@@H](Cc2c[nH]c3ccccc23)C(N)=O)NC(=O)[C@H](CCCNC(=N)N)NC(=O)[C@@H](Cc2ccccc2)NC(=O)[C@H](Cc2c[nH]cn2)NC1=O [PL8177]
Cmax/dose (single 0.1 mg sc, mean (SD), n=4): 23.4 (10.1) ng/mL/mg
AUC0–t (single 0.1 mg sc, median, n=4): 2.6 ng·h/mL
AUC∞ (single 0.1 mg sc, median, n=4): 3.5 ng·h/mL
AUC∞/dose (single 0.1 mg sc, median, n=4): 35.3 ng·h/mL/mg
CL/F (single 0.1 mg sc, median, n=4): 28.5 L/h
Cmax (single 0.1 mg sc, median, n=4): 1.9 ng/mL
Cmax/dose (single 0.1 mg sc, median, n=4): 18.9 ng/mL/mg
Vd/F (single 0.1 mg sc, median, n=4): 36.6 L
t½ (single 0.1 mg sc, median, n=4): 0.8 h
AUC∞/dose [1]: 50.4 ng·h/mL/mg
Vd/F [1]: 74.1 L
AUC0–t [2]: 16.8 ng·h/mL
AUC∞ [2]: 19.4 ng·h/mL
CL/F [2]: 25.8 L/h
Cmax [2]: 7.6 ng/mL
Cmax/dose [2]: 15.3 ng/mL/mg
t½ [2]: 2.6 h
AUC∞/dose (single 0.5 mg sc, mean (SD), n=2): 59.9 (45.8) ng·h/mL/mg
Cmax/dose (single 0.5 mg sc, mean (SD), n=4): 16.4 (7.5) ng/mL/mg
AUC∞/dose (single 0.5 mg sc, median, n=2): 59.9 ng·h/mL/mg
Vd/F (single 0.5 mg sc, median, n=2): 74.4 L
AUC0–t (single 0.5 mg sc, median, n=4): 13.3 ng·h/mL
AUC∞ (single 0.5 mg sc, median, n=4): 15 ng·h/mL
CL/F (single 0.5 mg sc, median, n=4): 33.6 L/h
Cmax (single 0.5 mg sc, median, n=4): 7.2 ng/mL
Cmax/dose (single 0.5 mg sc, median, n=4): 14.3 ng/mL/mg
t½ (single 0.5 mg sc, median, n=4): 2.6 h
AUC∞/dose (single 1.0 mg sc, geometric mean, n=3): 35.4 ng·h/mL/mg
AUC0–t [3]: 39.4 ng·h/mL
AUC∞ [3]: 44.9 ng·h/mL
CL/F [3]: 22.3 L/h
Cmax [3]: 16.7 ng/mL
Cmax/dose [3]: 16.7 ng/mL/mg
t½ [3]: 6.1 h
AUC∞/dose (single 1.0 mg sc, mean (SD), n=3): 35.4 (1.8) ng·h/mL/mg
Cmax/dose (single 1.0 mg sc, mean (SD), n=6): 17.4 (5.0) ng/mL/mg
AUC∞/dose (single 1.0 mg sc, median, n=3): 34.5 ng·h/mL/mg
AUC0–t (single 1.0 mg sc, median, n=6): 39.2 ng·h/mL
AUC∞ (single 1.0 mg sc, median, n=6): 45.5 ng·h/mL
CL/F (single 1.0 mg sc, median, n=6): 22.7 L/h
Cmax (single 1.0 mg sc, median, n=6): 18.3 ng/mL
Cmax/dose (single 1.0 mg sc, median, n=6): 18.3 ng/mL/mg
t½ (single 1.0 mg sc, median, n=6): 6 h
AUC∞/dose (single 3.0 mg sc, geometric mean, n=4): 50.9 ng·h/mL/mg
Cmax/dose (single 3.0 mg sc, geometric mean, n=6): 17.8 ng/mL/mg
AUC∞/dose (single 3.0 mg sc, mean (SD), n=4): 51.3 (7.7) ng·h/mL/mg
AUC0–t [4]: 138 (18.9) ng·h/mL
AUC∞ [4]: 158 (19.4) ng·h/mL
Cmax [4]: 54.4 (11.3) ng/mL
Cmax/dose [4]: 18.1 (3.8) ng/mL/mg
AUC∞/dose (single 3.0 mg sc, median, n=4): 51.1 ng·h/mL/mg
AUC0–t (single 3.0 mg sc, median, n=6): 138 ng·h/mL
Cmax/dose (single 3.0 mg sc, median, n=6): 16.4 ng/mL/mg
tmax (single 3.0 mg sc, median, n=6): 0.6 h
AUC0–t [5]: 224 ng·h/mL
AUC∞ [5]: 237 ng·h/mL
AUC∞/dose [5]: 47.5 ng·h/mL/mg
CL/F [5]: 21.1 L/h
Cmax [5]: 83.4 ng/mL
Cmax/dose [5]: 16.7 ng/mL/mg
t½ [5]: 16.1 h
AUC∞/dose [6]: 48.0 (7.4) ng·h/mL/mg
Cmax/dose [6]: 17.6 (6.2) ng/mL/mg
AUC0–t (single 5.0 mg sc, median, n=6): 235 ng·h/mL
AUC∞ (single 5.0 mg sc, median, n=6): 246 ng·h/mL
AUC∞/dose (single 5.0 mg sc, median, n=6): 49.2 ng·h/mL/mg
CL/F (single 5.0 mg sc, median, n=6): 20.3 L/h
Cmax (single 5.0 mg sc, median, n=6): 80.9 ng/mL
Cmax/dose (single 5.0 mg sc, median, n=6): 16.2 ng/mL/mg
Vd/F (single 5.0 mg sc, median, n=6): 496 L
t½ (single 5.0 mg sc, median, n=6): 17.3 h
Overall tolerability (single and multiple ascending sc doses): well tolerated
Time after dosing at which PL8177 was first measurable in plasma (single sc dose): 15 min
Persistence of measurable PL8177 in plasma (single sc dose, at higher doses): up to 48 h
AEs leading to study discontinuation, serious AEs, or severe AEs (single-dose arm): no reports
Dose linearity for AUC∞ and Cmax (single-dose arm): inconclusive
Intact drug excreted in the urine (single-dose arm): ≤ 1%
Time after dosing at which Cmax was generally reached (tmax) (single-dose arm): 0.5 to 0.75 h
